These results are taken from ChEMBL document CHEMBL2311431, “Synthesis and biological evaluation of some 5-arylidene-2-(1,3-thiazol-2-ylimino)-1,3-thiazolidin-4-ones as dual anti-inflammatory/antimicrobial agents” (Bioorg Med Chem, 2013).

In brackets after ≈: the same amount, converted by molar mass. Bounds are passed on as bounds.

Data set [1] deals with Mus musculus. Nature of the data set: Acute toxicity in AKR mouse up to 0.5 mmol/kg, ip. The class given is organism-based. The note with it: in vivo.
In data set [2] the test system is Mus musculus. As to the kind of experiment: Antiinflammatory activity in AKR mouse assessed as inhibition of carrageenan-induced paw edema at 0.01 mmol/kg, ip measured after 3.5 hrs of carrageenan-challenge. The class given is functional. In outline: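 AKR mice of both sexes (pregnant females excluded), 6-10 per group, fasted during the experiment. Edema induced by intradermal 0.05 mL of 2% carrageenin into the right hind paw. Compound given at 0.01 mmol/kg ip, suspended in water with Tween-80, at the same time as carrageenin.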
A general note: Carrageenan injected into the paw causes an acute inflammation.

Data set [3] has as its target T1, Prostaglandin G/H synthase 1 (Ovis aries) (UniProt P05979).
T1 sequence (whole entry): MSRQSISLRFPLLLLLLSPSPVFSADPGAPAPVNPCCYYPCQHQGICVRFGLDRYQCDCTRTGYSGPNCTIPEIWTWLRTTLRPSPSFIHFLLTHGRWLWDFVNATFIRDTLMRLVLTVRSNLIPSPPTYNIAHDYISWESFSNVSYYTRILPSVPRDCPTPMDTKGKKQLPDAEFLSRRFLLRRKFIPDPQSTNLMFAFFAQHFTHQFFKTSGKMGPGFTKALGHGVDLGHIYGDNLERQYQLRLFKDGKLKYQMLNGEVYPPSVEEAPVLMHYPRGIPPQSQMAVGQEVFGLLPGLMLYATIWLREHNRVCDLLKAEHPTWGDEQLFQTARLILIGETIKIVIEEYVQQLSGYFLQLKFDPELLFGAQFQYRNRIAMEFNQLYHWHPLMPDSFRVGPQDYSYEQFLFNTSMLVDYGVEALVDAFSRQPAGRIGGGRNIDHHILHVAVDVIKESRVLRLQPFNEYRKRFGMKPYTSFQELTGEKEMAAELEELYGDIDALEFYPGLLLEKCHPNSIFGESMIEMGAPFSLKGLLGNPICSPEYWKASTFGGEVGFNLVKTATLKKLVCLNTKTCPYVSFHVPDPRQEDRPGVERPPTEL
Nature of the data set: (§1) Inhibition of ovine COX1 assessed as inhibition of PGF2a production by enzyme immunoassay. The conditions noted are these: concentration not given here. On the set-up: concentration or dose not given beside the values. The method in brief:
(§2)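 Ovine COX-1 from a commercial screening kit, tested with 0.1 µM arachidonic acid, which is below the saturating level. COX-derived PGH2 is reduced by SnCl2 to PGF2a, quantified by enzyme immunoassay with a broad prostaglandin antibody. At least triplicate.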

Data set [4] deals with T2, Prostaglandin G/H synthase 1 (Ovis aries, UniProt P05979).
T2 sequence (P05979 whole entry): T1 sequence (whole entry)
The description is as §1. In outline: as §2

Data set [5] can be described thus: (§3) Inhibition of soybean lipoxygenase assessed as inhibition of sodium linolate conversion to 13-hydroperoxylinoleic acid after 4 mins by spectrophotometry. Also noted: species or system Glycine max. The conditions noted are these: read-out: IC50.
Data set [6] deals with Glycine max. The description is as §3.
The subject of data set [7] is Aspergillus niger. Nature of the data set: Fungicidal activity against Aspergillus niger ATCC 6275 after 72 hrs by serial subcultivation method. The class given is functional. The note with it: ATCC 6275, 72 h.
Data set [8] relates to Aspergillus niger. Nature of the data set: Antifungal activity against Aspergillus niger ATCC 6275 after 72 hrs by serial dilution technique. The class given is functional. The note with it: ATCC 6275, 72 h. In outline: (§4)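 Serial dilution in malt broth; compounds from 1 mg/ml stocks in 5% DMSO; 72 h at 28 °C. MIC is the lowest concentration with no visible growth under a binocular microscope. Run in duplicate, repeated three times.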

Data set [9] relates to Aspergillus fumigatus. Nature of the data set: Fungicidal activity against Aspergillus fumigatus after 72 hrs by serial subcultivation method. It counts as functional.
In data set [10] the test system is Aspergillus flavus. Nature of the data set: Fungicidal activity against Aspergillus flavus ATCC 9643 after 72 hrs by serial subcultivation method. It counts as functional. The note with it: ATCC 9643, 72 h.
Data set [11] concerns Trichoderma viride. As to the kind of experiment: Fungicidal activity against Trichoderma viride IAM 5061 after 72 hrs by serial subcultivation method. It counts as functional. The note with it: IAM 5061, 72 h.
For data set [12], the system named is Penicillium ochrochloron. Nature of the data set: Fungicidal activity against Penicillium ochrochloron ATCC 9112 after 72 hrs by serial subcultivation method. The class given is functional. The conditions noted are these: ATCC 9112, 72 h.
For data set [13], the system named is Aspergillus flavus. As to the kind of experiment: Antifungal activity against Aspergillus flavus ATCC 9643 after 72 hrs by serial dilution technique. The note with it: ATCC 9643, 72 h. The class given is functional. In outline:
as §4

Data set [14] relates to Talaromyces funiculosus. As to the kind of experiment: Fungicidal activity against Penicillium funiculosum ATCC 36839 after 72 hrs by serial subcultivation method. The conditions noted are these: ATCC 36839, 72 h. The class given is functional.
The test system of data set [15] is Aspergillus fumigatus. As to the kind of experiment: Antifungal activity against Aspergillus fumigatus after 72 hrs by serial dilution technique. The class given is functional. In outline: as §4
Data set [16] deals with Trichoderma viride. As to the kind of experiment: Antifungal activity against Trichoderma viride IAM 5061 after 72 hrs by serial dilution technique. It counts as functional. The conditions noted are these: IAM 5061, 72 h. The method in brief:
as §4

For data set [17], the system named is Penicillium ochrochloron. As to the kind of experiment: Antifungal activity against Penicillium ochrochloron ATCC 9112 after 72 hrs by serial dilution technique. The conditions noted are these: ATCC 9112, 72 h. It counts as functional. In outline: as §4
For data set [18], the system named is Talaromyces funiculosus. Nature of the data set: Antifungal activity against Penicillium funiculosum ATCC 36839 after 72 hrs by serial dilution technique. The class given is functional. The conditions noted are these: ATCC 36839, 72 h. In outline:
as §4

The test system of data set [19] is Escherichia coli. Nature of the data set: Bactericidal activity against Escherichia coli ATCC 35210 after 72 hrs by serial subcultivation method. It counts as functional. The note with it: ATCC 35210, 72 h.
The subject of data set [20] is Pseudomonas aeruginosa. Nature of the data set: Bactericidal activity against Pseudomonas aeruginosa ATCC 27853 after 72 hrs by serial subcultivation method. It counts as functional. The note with it: ATCC 27853, 72 h.
The test system of data set [21] is Listeria monocytogenes. As to the kind of experiment: Bactericidal activity against Listeria monocytogenes NCTC 7973 after 72 hrs by serial subcultivation method. The class given is functional. The note with it: NCTC 7973, 72 h.
Data set [22] has as its system Bacillus cereus. As to the kind of experiment: Bactericidal activity against Bacillus cereus clinical isolate after 72 hrs by serial subcultivation method. The class given is functional.
In data set [23] the test system is Micrococcus flavus. As to the kind of experiment: Bactericidal activity against Micrococcus flavus ATCC 10240 after 72 hrs by serial subcultivation method. The class given is functional. The note with it: ATCC 10240, 72 h.
For data set [24], the system named is Staphylococcus aureus. As to the kind of experiment: Bactericidal activity against Staphylococcus aureus ATCC 6538 after 72 hrs by serial subcultivation method. It counts as functional. The conditions noted are these: ATCC 6538, 72 h.
The subject of data set [25] is Escherichia coli. As to the kind of experiment: Antibacterial activity against Escherichia coli ATCC 35210 after 24 hr by microdilution test. The note with it: ATCC 35210, 24 h. The class given is functional. The method in brief:
(§5)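 Broth microdilution in LB medium, about 1.0×10^4 cfu per well; compounds from 1 mg/ml stocks in 5% DMSO. Incubated 24 h. MIC is the lowest concentration with no visible growth under a binocular microscope. Run in duplicate, repeated three times.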

Data set [26] concerns Listeria monocytogenes. Nature of the data set: Antibacterial activity against Listeria monocytogenes NCTC 7973 after 24 hr by microdilution test. The class given is functional. The conditions noted are these: NCTC 7973, 24 h. In outline:
as §5
(In general: Broth dilution looks for growth in wells or tubes with falling amounts of substance.)

In data set [27] the test system is Pseudomonas aeruginosa. As to the kind of experiment: Antibacterial activity against Pseudomonas aeruginosa ATCC 27853 after 24 hr by microdilution test. It counts as functional. The note with it: ATCC 27853, 24 h. The method in brief:
as §5

Data set [28] concerns Micrococcus flavus. As to the kind of experiment: Antibacterial activity against Micrococcus flavus ATCC 10240 after 24 hr by microdilution test. It counts as functional. The conditions noted are these: ATCC 10240, 24 h. In outline:
as §5

Data set [29] has as its system Bacillus cereus. As to the kind of experiment: Antibacterial activity against Bacillus cereus clinical isolate after 24 hr by microdilution test. It counts as functional. In outline:
as §5

Data set [30] has as its system Staphylococcus aureus. Nature of the data set: Antibacterial activity against Staphylococcus aureus ATCC 6538 after 24 hr by microdilution test. It counts as functional. The note with it: ATCC 6538, 24 h. The method in brief:
as §5

Broadly, the inhibition in vivo is the drop in the measured response relative to a control, in per cent. As a reminder, the inhibition is the share of the control response that was lost under treatment. By IC50 is commonly meant the concentration needed to halve the response being measured. The MFC is the lowest tested concentration that kills the fungus rather than only halting it. Usually MIC stands for the smallest concentration in the dilution series that meets the test's criterion for growth inhibition. The term MBC denotes the smallest concentration meeting the test's criterion for killing. As for `O=C1N/C(=N\c2nccs2)S/C1=C\c1cccc(Cl)c1Cl`, the Activity entry in data set [1] is “Non-toxic”. Further, the inhibition in vivo at 10 µmol/kg in [2] came to 45%. For the same molecule, the inhibition in data set [3] was 100%; in [6] it was 41%. The IC50 in data set [4] is 10 µM; in [5] it was 143 µM. The MFC in data set [7] was found to be 56.2 µM (≈ 20 µg/mL); in data set [9], 70.2 µM (≈ 25 µg/mL); in [10] it was 56.2 µM (≈ 20 µg/mL); in [11], 56.2 µM (≈ 20 µg/mL); in data set [12], 56.2 µM (≈ 20 µg/mL); in data set [14], 56.2 µM (≈ 20 µg/mL). For the same molecule, the MIC in data set [8] was 42.1 µM (≈ 15 µg/mL); in data set [13], 42.1 µM (≈ 15 µg/mL); in [15], 56.2 µM (≈ 20 µg/mL); in data set [16], 28.1 µM (≈ 10 µg/mL); in data set [17], 42.1 µM (≈ 15 µg/mL); in [18], 28.1 µM (≈ 10 µg/mL). Further, the MIC in [25] amounted to 56.2 µM (≈ 20 µg/mL); in data set [26] it was 70.2 µM (≈ 25 µg/mL); in data set [27], 28.1 µM (≈ 10 µg/mL); in data set [28] it was 56.2 µM (≈ 20 µg/mL); in data set [29] it was 56.2 µM (≈ 20 µg/mL); in data set [30], 70.2 µM (≈ 25 µg/mL). Also, the MBC in [19] came out at 70.2 µM (≈ 25 µg/mL); in [20], 56.2 µM (≈ 20 µg/mL); in data set [21] it was 84.2 µM (≈ 30 µg/mL); in data set [22] it was 70.2 µM (≈ 25 µg/mL); in [23], 84.2 µM (≈ 30 µg/mL); in data set [24] it was 84.2 µM (≈ 30 µg/mL).
Take `O=C1N/C(=N\c2nccs2)S/C1=C\c1cccc(O)c1`: in data set [1], the Activity entry is listed as “Non-toxic”. Further, the inhibition in vivo at 10 µmol/kg in [2] is 33.7%. For the same molecule, the figures for the inhibition in [3] and in data set [6] were 98% and 35%, respectively. Moreover, the figures for the IC50 in data set [4] and in data set [5] were 16 µM and greater than 150 µM, respectively.
Consider `O=C1N/C(=N\c2nccs2)S/C1=C\c1ccc(F)cc1`, for which, in data set [1], the Activity entry is reported as “Non-toxic”. Also, the inhibition in vivo at 10 µmol/kg in data set [2] was 65.6%. The inhibition in data set [3] turned out to be 44%; in data set [6], 35%. Also, the concentration for half-maximal inhibition (IC50) in [5] is greater than 150 µM. Moreover, the MFC in [7] amounted to 65.4 µM (≈ 20 µg/mL); in data set [9], 65.4 µM (≈ 20 µg/mL); in data set [10] it was 81.9 µM (≈ 25 µg/mL); in data set [11], 65.4 µM (≈ 20 µg/mL); in [12], 65.4 µM (≈ 20 µg/mL); in data set [14], 65.4 µM (≈ 20 µg/mL). Moreover, the MIC in data set [8] worked out at 32.7 µM (≈ 9.99 µg/mL); in data set [13], 65.4 µM (≈ 20 µg/mL); in data set [15], 49.1 µM (≈ 15 µg/mL); in data set [16], 32.7 µM (≈ 9.99 µg/mL); in data set [17], 32.7 µM (≈ 9.99 µg/mL); in [18] it was 32.7 µM (≈ 9.99 µg/mL). Moreover, the MIC in data set [25] was found to be 32.7 µM (≈ 9.99 µg/mL); in data set [26], 81.9 µM (≈ 25 µg/mL); in [27], 32.7 µM (≈ 9.99 µg/mL); in data set [28], 65.4 µM (≈ 20 µg/mL); in data set [29], 24.6 µM (≈ 7.51 µg/mL); in data set [30] it was 32.7 µM (≈ 9.99 µg/mL). Further, the MBC in data set [19] amounted to 65.4 µM (≈ 20 µg/mL); in data set [20] it was 65.4 µM (≈ 20 µg/mL); in data set [21] it was 98.2 µM (≈ 30 µg/mL); in data set [22] it was 32.7 µM (≈ 9.99 µg/mL); in [23] it was 81.9 µM (≈ 25 µg/mL); in data set [24] it was 65.4 µM (≈ 20 µg/mL).
